F508del corr: correctors of CFTR F508del function in bronchial epithelial cells; actives 0.36% (n = 350,000); activity (quench increase), % at 7.58 µM; CFBE cells, YFP halide quenching; stimulated with forskolin plus potentiator P3; % fluorescence drop versus neutral controls;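 active = mean added fluorescence quench of at least 8% versus neutral control, with both replicates also reaching 8%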;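 also: cells transiently co-express mutant CFTR-F508del with the halide-sensitive YFP; corrector assay measuring rescue of mutant channel to the surface after 24 h compound exposure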
DENV2 CPE: inhibitors of DENV2 cytopathic effect | CPE inhibition, % at 9.99 µM | actives 1.7% (n = 350,000) | DENV2-infected cells, cytopathic effect rescue, plate reader; in the data active = CPE inhibition above about 20%, passing the limit was not always enough; tested in BHK-21 cells
ERp5 inh: inhibitors of human ERp5 | Q15084 | ERp5 insulin aggregation, absorbance 650 nm, 90 min | inhibition, % at 9.99 µM | actives 0.05% (n = 350,000);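 active = mean replicate inhibition above about 25%, with every replicate also reaching it, limit read from the data, passing the limit was not always enough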
Target sequence (Q15084 whole entry, looked up): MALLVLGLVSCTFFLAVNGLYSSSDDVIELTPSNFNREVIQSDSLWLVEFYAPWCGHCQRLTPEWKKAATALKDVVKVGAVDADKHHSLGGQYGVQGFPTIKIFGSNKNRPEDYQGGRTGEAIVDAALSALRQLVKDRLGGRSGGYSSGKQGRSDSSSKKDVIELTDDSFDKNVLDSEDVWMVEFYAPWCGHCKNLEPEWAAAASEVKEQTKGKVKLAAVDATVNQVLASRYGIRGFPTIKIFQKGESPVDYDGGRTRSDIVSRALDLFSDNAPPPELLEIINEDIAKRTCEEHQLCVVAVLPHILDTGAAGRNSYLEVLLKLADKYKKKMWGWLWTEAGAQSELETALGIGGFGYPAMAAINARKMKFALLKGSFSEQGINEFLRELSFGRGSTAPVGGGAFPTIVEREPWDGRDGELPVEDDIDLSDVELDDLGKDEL
Cneo AK release: Cryptococcus neoformans lysis via adenylate kinase release; C. neoformans lysis, adenylate kinase release luminescence, 4 h; normalised: neutral wells 0, clomiphene wells 100; lysis activity, % at 15 µM; actives 0.2% (n = 360,000);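 active = mean lysis activity across replicates of at least 80%, whatever share of replicates individually reach that level; inactive = mean lysis activity below 80%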
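Test system: log-phase Cryptococcus neoformans yeast cells. Input: 5 × 10^6 yeast cells/mL. Medium: fresh YPD growth medium. Doses: single dose. Incubation: static 4 h at 37 °C with compound, 1 h detection. Measured by: luminescent adenylate kinase detection reagent. Read-out: signal increase indicating cell lysis. Benchmarks: Clomiphene.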
PDI inh: inhibitors of human protein disulfide isomerase. P07237. actives 0.052% (n = 350,000). PDI insulin aggregation turbidity, A650, 90 min. inhibition, % at 10 µM;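 active = mean inhibition across replicates of 30% or more, whatever share of single replicates reach that level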
C2C12 statin: protects C2C12 myotubes from simvastatin toxicity. AID 602340. rescue of ATP level, % at 7.49 µM. ATP luminescence, 48 h; scaled: DMSO 0, geranylgeraniol control 100. actives 0.78% (n = 330,000);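 active = mean ATP rescue above about 67%, or every replicate alone reaching that limit, limit read from the data, passing the limit was not always enough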;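 also: myotubes were challenged with 10 µM simvastatin during compound exposure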
Large screens that a line does not name were inactive; ! = repeats disagree. A selection: hits, their analogues and other compounds. The true share with any hit is near 2.3%.

O=C(CN1CCN(C(=O)c2ccco2)CC1)Nc1cc(C(F)(F)F)ccc1Cl	C2C12 statin 104 (no result: F508del corr, DENV2 CPE, ERp5 inh)
Cc1ccc(S(=O)(=O)NCC[C@@H]2CC[C@H](NC(=O)c3cccc(F)c3)[C@@H](CO)O2)cc1	none (no result: PDI inh)
CO[C@@H]1CN(C)C(=O)c2ccc(NC(=O)Nc3c(C)noc3C)cc2OC[C@H](C)N(CCC(F)(F)F)C[C@H]1C	DENV2 CPE 37 (no result: Cneo AK release, PDI inh, C2C12 statin)
C(=NNc1ccc2ccccc2n1)c1ccccn1	F508del corr 8.2 (no result: PDI inh)
CC(C)C[C@@H](COc1ccccc1)N1CCN(Cc2ccccc2)CCC1=O	DENV2 CPE 28.2 (no result: Cneo AK release, PDI inh, C2C12 statin)
c1cc(-c2ccc(N3CCOCC3)cc2)n2cnnc2c1	DENV2 CPE 24
O=C(C[C@H]1CC[C@@H]2NC[C@H](O)COC[C@H]2O1)Nc1nccs1	none (no result: ERp5 inh, PDI inh)
S=C1Cc2ccccc2N1	C2C12 statin 74
CCn1c(SCC(=O)NCc2cccs2)nnc1-c1ccco1	C2C12 statin 105 (no result: F508del corr, DENV2 CPE, ERp5 inh)
CC=Cc1ccc2n(c1=O)C[C@H]1[C@H](CO)[C@@H](C(=O)NCC(F)(F)F)[C@@H]2N1C(=O)C1CC1 (mixture of isomers)	DENV2 CPE 59 (no result: PDI inh)
O=C(C[C@H]1CC[C@@H]2[C@H](COC[C@H](O)CN2CCc2ccccc2)O1)NCc1ccc(Oc2ccccc2)cc1	none (no result: PDI inh)
CCc1c(C2CC2)ncn1Cc1cccc(-c2ccccc2)c1	DENV2 CPE 20 (no result: Cneo AK release, PDI inh, C2C12 statin)
O=C(NCc1ccccc1)[C@@H]1[C@@H](CO)[C@@H]2Cn3c(cccc3=O)[C@@H]2N1Cc1ccccc1F	DENV2 CPE 23 (no result: F508del corr, PDI inh)
O=C(NCC(=O)N(Cc1ccccc1)C(C(=O)NC1CCCCC1)c1ccco1)c1ccco1 (stereo not given)	C2C12 statin 110 (no result: F508del corr, DENV2 CPE, ERp5 inh)
O=C(Nc1cccc(C(=O)O)c1)/C(=C\c1ccco1)NC(=O)c1ccccc1	DENV2 CPE 50
c1ccc2c(CCNc3ncnc4nc[nH]c34)cccc2c1	C2C12 statin 86 (no result: F508del corr, DENV2 CPE, ERp5 inh)
C[C@@H]1CN([C@@H](C)CO)C(=O)c2cc(NS(=O)(=O)c3ccccc3)ccc2O[C@H]1CN(C)C(=O)Nc1cccc2ccccc12	DENV2 CPE 27 (no result: PDI inh)
CCCN1CCC(=O)N([C@H](COc2ccccc2)Cc2ccccc2)CC1	none
COc1ccc(OC)c(-c2cc(C(=O)NCCCn3ccnc3)no2)c1	C2C12 statin 161 (no result: F508del corr, DENV2 CPE, ERp5 inh, Cneo AK release)
CC(=O)O[C@@H]1[C@H]2[C@@H](C[C@@H](C)[C@@H]3C=CC(=O)[C@@]13C)OC(=O)[C@@H]2C	C2C12 statin 115
CCCNC(=O)C[C@H]1C[C@H]2c3cc(NC(=O)Nc4ccc(OC)cc4)ccc3O[C@H]2[C@@H](CO)O1	Cneo AK release 89.7 (no result: PDI inh)
COc1ccc(C#Cc2ccc3c(c2)O[C@@H](CN(C)C(=O)Nc2cccc(OC)c2)[C@H](C)CN([C@@H](C)CO)S3(=O)=O)cc1	none
N#C[C@H]1[C@H](c2ccccc2)[C@@H](CO)N1C(=O)CN1CCOCC1	none (no result: PDI inh)
O=C(C[C@@H]1C=C[C@H](NC(=O)Nc2ccc3c(c2)OCO3)[C@H](CO)O1)NCc1ccc(Cl)cc1	none (no result: PDI inh)
c1ccc(CCCNc2ncnc3nc[nH]c23)cc1	none
OC[C@H]1[C@@H](c2ccc(-c3ccccc3)cc2)[C@H]2CN(CCC(F)(F)F)CCCCN21	none (no result: DENV2 CPE, ERp5 inh, PDI inh, C2C12 statin)
O=C(CN(C(=O)CCC(=O)Nc1ccccn1)c1ccc2c(c1)OCCO2)NCCc1ccccc1	C2C12 statin 100 (no result: F508del corr, DENV2 CPE, ERp5 inh)
CC(=O)N(C)C[C@H]1Oc2ncc(C#C[C@H](C)O)cc2C(=O)N([C@H](C)CO)C[C@@H]1C	none (no result: PDI inh)
Cc1ccc(NC(=S)Nc2cccc3cnccc23)cc1	DENV2 CPE 72
C[C@@H]1CCCCO[C@H](CN(C)Cc2ccncc2)[C@@H](C)CN([C@@H](C)CO)C(=O)c2cc(NC(=O)Nc3ccc4c(c3)OCO4)ccc2O1	DENV2 CPE 28 (no result: PDI inh, C2C12 statin)
CNC(=O)C[C@H]1CC[C@@H]2[C@H](COC[C@@H](O)CN2C(=O)c2ccccn2)O1	none (no result: PDI inh)
CCOC(=O)Cc1csc(NC(=O)CC)n1	none (no result: F508del corr, DENV2 CPE)
O=C(NC1CC1)c1ccc(NC(=O)C2CCC2)cc1	none
C[C@@H]1CN([C@H](C)CO)S(=O)(=O)c2ccc(C3=CCCC3)cc2O[C@@H]1CN(C)C(=O)CC1CC1	none (no result: PDI inh)
O=C(C[C@@H]1CC[C@H](NS(=O)(=O)c2ccccc2)[C@H](CO)O1)N1CCN(c2ccccc2)CC1	none (no result: Cneo AK release, PDI inh, C2C12 statin)
Cc1cc(OC(C)C(=O)NCCCN2CCOCC2)ccc1Cl (stereo not given)	none
CC(O)CNc1nc(N)[nH]c(=O)c1N=Nc1ccccc1 (stereo not given)	F508del corr 11
O=C(C[C@H]1CC[C@H]2[C@@H](COC[C@H](O)CN2S(=O)(=O)c2cccc(Cl)c2)O1)N1CCOCC1	DENV2 CPE 21 (no result: PDI inh)
COc1ccc(COn2c(=O)c(C)[n+]([O-])c3ccccc32)cc1OC	C2C12 statin 106 (no result: F508del corr, DENV2 CPE, ERp5 inh)
COc1ccc2c3c([nH]c2c1)[C@@H](CO)N(C(=O)Nc1ccc(F)cc1)CC31CN(S(=O)(=O)c2cccs2)C1	none (no result: ERp5 inh, Cneo AK release, PDI inh, C2C12 statin)
Cc1ccc(C(=O)c2c3ccc(C(F)(F)F)cc3[n+]([O-])n2CCCN)cc1	none
COCCNC(=O)C[C@@H]1C[C@H]2c3cc(NC(=O)NC4CCCC4)ccc3O[C@H]2[C@@H](CO)O1	ERp5 inh 81.7 (no result: PDI inh)
O=C(NCCc1ccccc1)[C@@H]1[C@@H](CO)[C@@H]2Cn3c(cccc3=O)[C@H]1N2Cc1ccccn1	none (no result: F508del corr, PDI inh)
C[C@H](CO)N1C[C@H](C)[C@H](CN(C)C(=O)CCC(F)(F)F)OCCCC[C@H](C)Oc2ccc(NC(=O)c3ccccc3)cc2C1=O	DENV2 CPE 21 (no result: PDI inh, C2C12 statin)
COc1ccc(OC)c(-c2nnc3n2N=C(c2ccc(OC)c(OC)c2)CS3)c1	F508del corr 9.5, DENV2 CPE 31.3
CCC(=O)N1[C@H](CO)[C@H](c2ccc(-c3cccc(F)c3)cc2)[C@@H]1CN(C)C(C)=O	none (no result: PDI inh)
COC(=O)c1cc(-c2ccc(Br)cc2)on1	DENV2 CPE inconclusive (no result: PDI inh)
COc1ccc(/C=C/c2nnc(NC(=O)CSc3ccc(C)cc3)s2)cc1	none
C[C@H](CO)N1C[C@H](C)[C@H](CN(C)C(=O)c2ccc3c(c2)OCO3)Oc2ncc(C3=CCCC3)cc2C1=O	none (no result: PDI inh)
C[C@H](CO)N1C[C@H](C)[C@H](CN(C)S(=O)(=O)c2cn(C)cn2)Oc2ccc(NS(=O)(=O)c3cccs3)cc2CC1=O	DENV2 CPE inconclusive (no result: PDI inh)
CC(C)NC(=O)N(C)C[C@H]1Oc2c(NS(=O)(=O)c3ccc(Cl)cc3)cccc2C(=O)N([C@@H](C)CO)C[C@@H]1C	Cneo AK release 105 (no result: PDI inh)

Screening data: PubChem BioAssay, Broad Institute
